Laboratory results as given in PubChem BioAssay.
Active and inactive are the calls of the source.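 The calls were made as follows, unless noted: active = fluorescence slope higher than the sample average by over 3 SD (cut at about -0.22 in these data, passing the limit was not always enough); inactive = the rest.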 Where a SMILES comes first, the peptide text is derived from it. The star is where a group is joined. Boc = CC(C)(C)OC(=O)*

Columns and labels:
[1] = inhibitors of TNFa-induced NFkB p65 translocation, primary screen, imaging, HUVEC, MLSMR starter and 10KST1 sets (AID 438;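 active = inhibition above 20% together with a positive visual image hit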;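 also: compound added about 3h40 before a 20 min TNFalpha stimulation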;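 as to inhibition: signal is the nuclear over cytoplasmic p65 intensity ratio per well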); conditions: HUVEC TNFa-induced p65 nuclear translocation; cell count: measured here: nuclei count (cytotoxicity indicator), at 2.08 µM; inhibition: at 2 µM, stronger effect = higher value, 0% TNFa-plus-vehicle, 100% no-TNFa wells
[2] = inhibitors of mutant huntingtin aggregation, primary screen, imaging, exon1htt(103Q)mCFP cells, high-content imaging (AID 483;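 active = visual image review flags a hit and inhibition of aggregation exceeds 20%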;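 also: compound exposure lasted 3 days before fixation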;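 as to nuclei count: percent of the per-plate median nuclei count of sample wells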); conditions: exon1htt(103Q)mCFP cell line, aggregate imaging, at 2 µM; inhibition of aggregation: stronger effect = higher value; nuclei count: measured here: cell count, toxicity
[3] = inhibitors of E-selectin induction by TNFa, primary screen, imaging, HUVEC, immunofluorescence, MLSMR starter and 10KST1 sets (AID 487;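 active = visually confirmed hit in the image check and inhibition above 20%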;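 as to inhibition: signal is fraction of cell area covered by stained E-selectin grains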;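 as to nuclei count: 100% = median nuclei count of all wells on the same plate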); conditions: HUVEC TNFalpha-induced E-selectin immunofluorescence imaging, at 2 µM; inhibition: stronger effect = higher value; nuclei count: measured here: cell number, toxicity
[4] = target: Voltage-gated potassium channel subunit beta-2 (Rattus norvegicus) (UniProt P62483); experiment: KvBeta enzyme negative modulators, primary screen, biochemical, NADPH fluorescence (AID 622); conditions: recombinant KvBeta, 4-cyanobenzaldehyde reduction, at 10 µM, stronger effect = higher value;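 also: slope of raw intensity against log time taken from 70 to 1610 s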
[5] = target: Voltage-gated potassium channel subunit beta-2 (Rattus norvegicus) (UniProt P62483); experiment: KvBeta positive modulators, primary screen, biochemical, NADPH fluorescence (AID 623;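 active = NADPH fluorescence slope more negative than the mean of all samples by about 3 SD, 99.7% confidence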;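 also: fluorescence intensity change per second fitted from 20 to 320 s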); conditions: Recombinant KvBeta, NADPH fluorescence decrease slope, 10 min; at 10 µM; stronger effect = lower value
[6] = target: Muscarinic acetylcholine receptor M4 (Homo sapiens) (UniProt P08173); experiment: compounds altering M4/GIRK thallium flux, either direction, primary screen, M4 allosteric agonist project, cell-based, HEK293 M4/GIRK, BTC-AM (AID 625;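 active = fluorescence slope after compound addition differing from the mean of all tested samples at 99.7% confidence, mostly higher but some lower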;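 also: thallium influx through GIRK channels coupled to M4 in HEK293 cells with BTC-AM dye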); conditions: at 10 µM, actives lie on both sides
Procedure, shortened: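 assay system = HEK293 cells with M4 receptor and GIRK channels | medium = pH 7.3 thallium assay buffer | doses = 10 µM final, single point | timing = cells overnight at 37 °C, BTC-AM loading 1 h, reads 2 min total | signal = BTC-AM fluorescence, 1 Hz kinetic reads | read-out = post-addition slope, 15–24 s, of baseline-normalized fluorescence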

[7] = inhibitors of Sendai virus-induced IRF3 signaling, primary screen, TLR/RLR signaling modifier project, cell-based, Sendai virus stimulus, luciferase, 10K MLSCN set (AID 602276;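 active = inhibition at or above 50% at 10 µM; inactive = inhibition below 50%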;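 also: firefly luciferase from ISG56 promoter only with Renilla not read in this screen; 0% = Sendai virus plus DMSO and 100% = medium plus DMSO without virus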); conditions: HEK293 RL24 IRF3 luciferase reporter, at 10 µM, stronger effect = higher value
[8] = inhibitors of poly I:C-induced TLR3 signaling, primary screen, cell-based, poly I:C stimulus, luciferase, 10K MLSCN set (AID 602277;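 active = inhibition of the reporter signal at or above 50%; inactive = inhibition below 50%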); conditions: HEK293-TLR3 RL24 IRF3 luciferase reporter, at 10 µM, stronger effect = higher value

Sequence of Voltage-gated potassium channel subunit beta-2 (Rattus norvegicus) (P62483 whole entry, looked up): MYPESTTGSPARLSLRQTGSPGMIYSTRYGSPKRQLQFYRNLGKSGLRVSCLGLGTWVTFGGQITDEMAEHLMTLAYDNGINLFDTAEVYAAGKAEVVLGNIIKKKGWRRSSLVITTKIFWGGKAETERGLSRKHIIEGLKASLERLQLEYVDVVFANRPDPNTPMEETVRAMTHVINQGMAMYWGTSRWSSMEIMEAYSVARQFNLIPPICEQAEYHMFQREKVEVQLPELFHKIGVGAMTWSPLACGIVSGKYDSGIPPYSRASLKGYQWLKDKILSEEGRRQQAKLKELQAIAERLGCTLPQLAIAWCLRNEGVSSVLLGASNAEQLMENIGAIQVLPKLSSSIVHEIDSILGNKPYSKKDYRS
Sequence of Muscarinic acetylcholine receptor M4 (Homo sapiens) (P08173 whole entry, looked up): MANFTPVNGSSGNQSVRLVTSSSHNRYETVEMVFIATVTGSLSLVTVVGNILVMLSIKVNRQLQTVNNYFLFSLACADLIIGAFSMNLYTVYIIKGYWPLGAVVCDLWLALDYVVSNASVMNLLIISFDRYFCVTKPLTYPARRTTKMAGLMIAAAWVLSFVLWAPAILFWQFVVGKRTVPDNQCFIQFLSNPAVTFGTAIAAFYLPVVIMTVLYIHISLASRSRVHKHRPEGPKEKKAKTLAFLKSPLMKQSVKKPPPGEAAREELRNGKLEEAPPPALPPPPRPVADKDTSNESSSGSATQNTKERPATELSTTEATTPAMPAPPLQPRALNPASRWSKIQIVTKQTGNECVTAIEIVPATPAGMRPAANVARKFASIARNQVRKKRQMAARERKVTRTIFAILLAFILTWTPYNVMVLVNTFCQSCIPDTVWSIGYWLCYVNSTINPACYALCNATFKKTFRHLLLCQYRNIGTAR

| Compound | cell count [1] | inhibition [1] | inhibition of aggregation [2] | nuclei count [2] [%] | inhibition [3] | nuclei count [3] [%] | fluorescence slope [4] | NADPH fluorescence slope [5] | fluorescence slope [6] | inhibition [7] | inhibition [8] |
| --- | --- | --- | --- | --- | --- | --- | --- | --- | --- | --- | --- |
| O=C(O)COc1ccc2occ(C(=O)c3ccccc3)c2c1 | 232 | -4.4% (inactive) | 24.2% (inactive) | 94.5 | -56.2% (inactive) | 104 | -0.592 (inactive) | -4.3e-05 (inactive) | 0.00364 (inactive) | 10.3% (inactive) | 4.56% (inactive) |
| Cn1c(=O)c2c(nc(NCCc3ccccc3)n2CC(=O)NCCc2ccccc2)n(C)c1=O | 339 | 2.5% (inactive) | 6.2% (inactive) | 94.2 | -86.4% (inactive) | 105 | -0.575 (inactive) | 2.8e-06 (inactive) | 0.00514 (inactive) | 30.2% (inactive) | 31.9% (inactive) |
| Cc1noc(C)c1C(=O)Nc1sc(C)c(C)c1C#N | 264 | 3.7% (inactive) | 7.6% (inactive) | 87.5 | -40.3% (inactive) | 103 | -0.436 (inactive) | -2.4e-06 (inactive) | 0.00444 (inactive) | -9.52% (inactive) | -43.8% (inactive) |
| CCOC(=O)C1=C(C)Nc2ncnn2C1c1ccccc1F (stereo not drawn) | 469 | -5.9% (inactive) | -7.1% (inactive) | 81.7 | -49.3% (inactive) | 102 | -0.559 (inactive) | -1.9e-05 (inactive) | 0.00641 (inactive) | -5.35% (inactive) | -2.56% (inactive) |
| Cc1ccc(F)cc1NC(=O)Cc1nn(C)c(=O)c2ccccc12 | 247 | 0.9% (inactive) | 4.8% (inactive) | 93.3 | 17.2% (inactive) | 102 | -0.555 (inactive) | -2.8e-05 (inactive) | 0.00476 (inactive) | 7.41% (inactive) | -19% (inactive) |
| Cn1cnnc1Sc1nc2c(c(=O)n(C)c(=O)n2C)n1C | 613 | -33.7% (inactive) | 11.6% (inactive) | 90.4 | -50.7% (inactive) | 100 | -0.547 (inactive) | 2.3e-05 (inactive) | 0.00524 (inactive) | -1.17% (inactive) | 9.62% (inactive) |
| OCC#CCSc1nnc(-c2ccccc2Br)o1 | 390 | -5.2% (inactive) | -3.5% (inactive) | 110 | -111% (inactive) | 132 | -0.515 (inactive) | -0.000137 (inactive) | 0.00341 (inactive) | -9.39% (inactive) | -45.2% (inactive) |
| CCOC(=O)c1cnn(-c2ncnc3c2cnn3Cc2ccccc2)c1N | 410 | -4.6% (inactive) | 8.7% (inactive) | 100 | -19.2% (inactive) | 118 | -0.51 (inactive) | 1.3e-05 (inactive) | 0.0057 (inactive) | 17.2% (inactive) | 17.4% (inactive) |
| CCOc1ccc(C(=O)Cc2ccc3oc(C(=O)O)cc3c2)c(O)c1 | 580 | 10.2% (inactive) | 4.1% (inactive) | 63.8 | -3.3% (inactive) | 97.5 | -0.522 (inactive) | -4.9e-05 (inactive) | 0.00668 (inactive) | 16.4% (inactive) | 22.3% (inactive) |
| CCOc1ccc2[nH]c(=O)c(CN(Cc3ccccc3)C(=O)N3CCCC3)cc2c1 | 497 | -14.1% (inactive) | 14.8% (inactive) | 67.9 | 54.1% (inactive) | 48.2 | -0.475 (inactive) | 6.7e-06 (inactive) | 0.00557 (inactive) | 10.6% (inactive) | 25.9% (inactive) |
| CNC(=O)CN(C#N)c1nc(N(C)C)nc(N(C)C)n1 | 349 | -2.3% (inactive) | 5.1% (inactive) | 92.5 | -47.6% (inactive) | 114 | -0.553 (inactive) | -2.5e-05 (inactive) | 0.00632 (inactive) | 6.17% (inactive) | 10.6% (inactive) |
| CC(NC(=O)CSc1n[nH]c(=O)n1C1CC1)C12CC3CC(CC(C3)C1)C2 (stereo not drawn) | 563 | -23% (inactive) | -6.1% (inactive) | 101 | -5.1% (inactive) | 110 | -0.378 (inactive) | 8.6e-05 (inactive) | 0.00652 (inactive) | 7.91% (inactive) | 23.3% (inactive) |
| COc1ccc(-n2cc(-c3ccccc3)c3c(N4CCN(CCO)CC4)ncnc32)cc1 | 568 | -26.5% (inactive) | 3.6% (inactive) | 102 | -29.3% (inactive) | 99.1 | -0.519 (inactive) | -6.1e-07 (inactive) | 0.003 (inactive) | 13.2% (inactive) | 25.2% (inactive) |
| CCOC(=O)c1ccc(NC(=O)CCc2nc(-c3ccc(C)cc3)no2)cc1 | 368 | 0.7% (inactive) | 21.5% (inactive) | 103 | -32.9% (inactive) | 116 | -0.556 (inactive) | -2.2e-05 (inactive) | 0.0041 (inactive) | 11.4% (inactive) | -5.93% (inactive) |
| COc1ccccc1CNS(=O)(=O)c1cccc(S(=O)(=O)N2CCOCC2)c1 | 676 | 25.1% (inactive) | 7.8% (inactive) | 116 | 19.5% (inactive) | 117 | -0.401 (inactive) | 2.6e-05 (inactive) | 0.00588 (inactive) | 10.7% (inactive) | 19.2% (inactive) |
| O=C(O)C1C2CCC(O2)C1C(=O)Nc1cccc(F)c1 (stereo not drawn) | 596 | -2% (inactive) | -0.8% (inactive) | 109 | -56.8% (inactive) | 104 | -0.435 (inactive) | -3.5e-06 (inactive) | 0.00527 (inactive) | 20.3% (inactive) | 19.5% (inactive) |
| COc1cccc(-c2noc(CCC(=O)NC3CCCCC3)n2)c1 | 433 | -12.7% (inactive) | -6.8% (inactive) | 112 | -39.4% (inactive) | 108 | -0.461 (inactive) | -4.1e-05 (inactive) | 0.00539 (inactive) | 11% (inactive) | 15.2% (inactive) |
| CCC(c1nnc(SCC(=O)NCC2CCCO2)n1Cc1ccccc1)N(C)C (stereo not drawn) | 414 | -5.7% (inactive) | 0.8% (inactive) | 52.5 | -136% (inactive) | 110 | -0.508 (inactive) | -2.1e-05 (inactive) | 0.00548 (inactive) | 21% (inactive) | 25.8% (inactive) |
| O=S(=O)(NCCc1ccccc1F)c1cccc(S(=O)(=O)N2CCOCC2)c1 | 434 | 5.7% (inactive) | 6.4% (inactive) | 105 | -14.8% (inactive) | 110 | -0.584 (inactive) | 1.5e-06 (inactive) | 0.00428 (inactive) | 9.49% (inactive) | 13% (inactive) |
| O=c1c(-c2ccc(F)cc2)coc2c3c(ccc12)OCCO3 | 337 | 0.7% (inactive) | 14.4% (inactive) | 131 | -65.5% (inactive) | 124 | -0.501 (inactive) | -0.000205 (inactive) | 0.00582 (inactive) | -29.6% (inactive) | -86.4% (inactive) |
| C=C(C)c1cccc(C(C)(C)NC(=O)Nc2ncccn2)c1 | 472 | -4.3% (inactive) | 1.6% (inactive) | 106 | -0.4% (inactive) | 99.6 | -0.601 (inactive) | -1.1e-05 (inactive) | 0.00622 (inactive) | -42.4% (inactive) | 98.6% (active) |
| CC(C)(C)OC(=O)N1CCCC1C(=O)N1CCCC1C(=O)N1CCCC1C(=O)O (stereo not drawn) (Boc-Pro-Pro-Pro-OH; configuration not given here) | 302 | -6.9% (inactive) | 4.5% (inactive) | 49.1 | -59.4% (inactive) | 102 | -0.571 (inactive) | -4.7e-05 (inactive) | 0.00689 (inactive) | 5.97% (inactive) | 15.3% (inactive) |
| CCCC(C)C(=O)Nc1ccc(C(N)=O)cc1 (stereo not drawn) | 668 | 0.5% (inactive) | 1% (inactive) | 110 | 22.4% (inactive) | 87 | -0.272 (inactive) | -3.2e-05 (inactive) | 0.00544 (inactive) | 11.2% (inactive) | 13.5% (inactive) |
| c1c2c(cc3sc(N4CCCCC4)nc13)OCCO2 | 266 | -5.8% (inactive) | 14.4% (inactive) | 87.6 | 2.1% (inactive) | 88.9 | -0.54 (inactive) | -9.8e-06 (inactive) | 0.00468 (inactive) | -0.203% (inactive) | -45.7% (inactive) |
| COc1ccc(-c2nn3c(-c4ccncc4)nnc3s2)cc1OC | 562 | 5.4% (inactive) | -7.4% (inactive) | 90.8 | 24.6% (inactive) | 105 | -0.42 (inactive) | -0.000356 (inactive) | 0.00419 (inactive) | 19.4% (inactive) | 24.2% (inactive) |
| N#Cc1c(NC(=O)COC(=O)C2CC3C=CC2C3)oc(-c2ccccc2)c1-c1ccccc1 (stereo not drawn) | 282 | 18.4% (inactive) | -7.7% (inactive) | 95.7 | -44.1% (inactive) | 94.6 | -0.399 (inactive) | -0.000409 (inactive) | 0.00531 (inactive) | -1.94% (inactive) | 99% (active) |
| Fc1ccccc1-c1nc(-c2ccccc2)no1 | 632 | 13.8% (inactive) | 3.3% (inactive) | 103 | -5.4% (inactive) | 97.2 | -0.554 (inactive) | -7.9e-05 (inactive) | 0.00608 (inactive) | -27.9% (inactive) | -60% (inactive) |
| CCC(=O)N1CCCc2cc(S(=O)(=O)N3CCCc4ccccc43)ccc21 | 684 | 2.1% (inactive) | -1.8% (inactive) | 100 | -142% (inactive) | 125 | -0.552 (inactive) | 3.3e-05 (inactive) | 0.00501 (inactive) | 20% (inactive) | 34% (inactive) |
